{"source": "ChEMBL document CHEMBL3352593", "about": "“Tumor xenograft uptake of a pyrrole-imidazole (Py-Im) polyamide varies as a function of cell line grafted” (J Med Chem, 2014)", "key": {"Liver [1]": {"test_system": "Liver", "test": "Drug level in liver of matrigel-negative human A549 cells xenografted NSG mouse at 20 nmol, ip measured 5 weeks past engraftment by liquid scintillation counting method", "format": "ADME, organism-based", "settings": "in vivo, 840 h, in the assay text read “matrigel-positive” for “matrigel-negative”; call rule not given here", "method_in_brief": "(§1)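 Male NSG mice obtained at 8 weeks of age. Tumours engrafted subcutaneously with 2.5 M cells (viability ≥95% by trypan blue) in medium or 1:1 Matrigel; naive animals had no graft. Mice received 20 nmol C-14 polyamide per animal intraperitoneally. Tissues harvested 24 h later, solubilized, decolorized, and counted by liquid scintillation. Values are quench-corrected and normalized to organ weight; each tissue was analysed individually.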"}, "Lung [2]": {"test_system": "Lung", "test": "Drug level in lung of human LNCAP cells xenografted NSG mouse at 20 nmol, ip after 24 hrs by liquid scintillation counting method", "format": "ADME, organism-based", "settings": "in vivo", "method_in_brief": "as §1"}, "Tumour [3]": {"test_system": "Tumour", "test": "Drug level in tumor of matrigel-positive human A549 cells xenografted NSG mouse at 20 nmol, ip measured 3 to 4 weeks past engraftment by liquid scintillation counting method", "format": "ADME, organism-based, Neoplasm", "settings": "in vivo", "method_in_brief": "as §1"}, "Tumour [4]": {"test_system": "Tumour", "test": "Drug level in tumor of matrigel-negative human A549 cells xenografted NSG mouse at 20 nmol, ip measured 5 weeks past engraftment by liquid scintillation counting method", "format": "ADME, organism-based, Neoplasm", "settings": "in vivo, 840 h", "method_in_brief": "as §1"}, "Liver [5]": {"test_system": "Liver", "test": "Drug level in liver of human A549 cells and human LNCAP cells xenografted NSG mouse at 20 nmol, ip after 24 hrs by liquid scintillation counting method", "format": "ADME, organism-based", "settings": "in vivo", "method_in_brief": "as §1"}, "Liver [6]": {"test_system": "Liver", "test": "Drug level in liver of matrigel-positive human A549 cells xenografted NSG mouse at 20 nmol, ip measured 5 weeks past engraftment by liquid scintillation counting method", "format": "ADME, organism-based", "settings": "in vivo, 840 h, in the assay text read “matrigel-negative” for “matrigel-positive”", "method_in_brief": "as §1"}, "Tumour [7]": {"test_system": "Tumour", "test": "Drug level in tumor of matrigel-negative human A549 cells xenografted NSG mouse at 20 nmol, ip measured 3 to 4 weeks past engraftment by liquid scintillation counting method", "format": "ADME, organism-based, Neoplasm", "settings": "in vivo", "method_in_brief": "as §1"}, "Liver [8]": {"test_system": "Liver", "test": "Drug level in liver of human U251 cells xenografted NSG mouse at 20 nmol, ip after 24 hrs by liquid scintillation counting method", "format": "ADME, organism-based, U-251", "settings": "in vivo", "method_in_brief": "as §1"}, "Bone marrow": {"test_system": "Bone marrow", "test": "Drug level in balb/c mouse bone marrow at 15 nmol, ip after 24 hrs by liquid scintillation counting method", "format": "ADME, organism-based", "settings": "in vivo", "method_in_brief": "(§2)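 Male balb/c mice given C-14-labelled polyamide (quantitated by scintillation counting before dosing) as a single 15 nmol intraperitoneal dose per animal. Organs collected 24 h later and solubilized at +65 °C for at least 12 h, then decolorized with H2O2. C-14 counted by liquid scintillation, quench-corrected and normalized to organ weight. N = 5, mean with standard deviation.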"}, "Kidney [9]": {"test_system": "Kidney", "test": "Drug level in kidney of human A549 cells xenografted NSG mouse at 20 nmol, ip after 24 hrs by liquid scintillation counting method", "format": "ADME, organism-based", "settings": "in vivo", "method_in_brief": "as §1"}, "Kidney [10]": {"test_system": "Kidney", "test": "Drug level in kidney of naive NSG mouse at 20 nmol, ip after 24 hrs by liquid scintillation counting method", "format": "ADME, organism-based", "settings": "in vivo", "method_in_brief": "as §1"}, "Liver [11]": {"test_system": "Liver", "test": "Drug level in liver of human A549 cells xenografted NSG mouse at 20 nmol, ip after 24 hrs by liquid scintillation counting method", "format": "ADME, organism-based", "settings": "in vivo", "method_in_brief": "as §1"}, "Kidney [12]": {"test_system": "Kidney", "test": "Drug level in balb/c mouse kidney at 15 nmol, ip after 24 hrs by liquid scintillation counting method", "format": "ADME, organism-based", "settings": "in vivo", "method_in_brief": "as §2"}, "Tumour [13]": {"test_system": "Tumour", "test": "Drug level in tumor of matrigel-positive human A549 cells xenografted NSG mouse at 20 nmol, ip measured 5 weeks past engraftment by liquid scintillation counting method", "format": "ADME, organism-based, Neoplasm", "settings": "in vivo, 840 h", "method_in_brief": "as §1"}, "Tumour [14]": {"test_system": "Tumour", "test": "Drug level in tumor of human LNCAP cells xenografted NSG mouse at 20 nmol, ip after 24 hrs by liquid scintillation counting method", "format": "ADME, organism-based, Neoplasm", "settings": "in vivo", "method_in_brief": "as §1"}, "Tumour [15]": {"test_system": "Tumour", "test": "Drug level in tumor of human A549 cells xenografted NSG mouse at 20 nmol, ip after 24 hrs by liquid scintillation counting method", "format": "ADME, organism-based, Neoplasm", "settings": "in vivo", "method_in_brief": "as §1"}, "Liver [16]": {"test_system": "Liver", "test": "Drug level in liver of human LNCAP cells xenografted NSG mouse at 20 nmol, ip after 24 hrs by liquid scintillation counting method", "format": "ADME, organism-based", "settings": "in vivo", "method_in_brief": "as §1"}, "Lung [17]": {"test_system": "Lung", "test": "Drug level in lung of human A549 cells xenografted NSG mouse at 20 nmol, ip after 24 hrs by liquid scintillation counting method", "format": "ADME, organism-based", "settings": "in vivo", "method_in_brief": "as §1"}, "Kidney [18]": {"test_system": "Kidney", "test": "Drug level in kidney of human A549 cells and human LNCAP cells xenografted NSG mouse at 20 nmol, ip after 24 hrs by liquid scintillation counting method", "format": "ADME, organism-based", "settings": "in vivo", "method_in_brief": "as §1"}, "Spleen": {"test_system": "Spleen", "test": "Drug level in balb/c mouse spleen at 15 nmol, ip after 24 hrs by liquid scintillation counting method", "format": "ADME, organism-based", "settings": "in vivo", "method_in_brief": "as §2"}, "Tumour [19]": {"test_system": "Tumour", "test": "Drug level in tumor of human U251 cells xenografted NSG mouse at 20 nmol, ip after 24 hrs by liquid scintillation counting method", "format": "ADME, organism-based, Neoplasm, U-251", "settings": "in vivo", "method_in_brief": "as §1"}, "Liver [20]": {"test_system": "Liver", "test": "Drug level in balb/c mouse liver at 15 nmol, ip after 24 hrs by liquid scintillation counting method", "format": "ADME, organism-based", "settings": "in vivo", "method_in_brief": "as §2"}, "Brain": {"test_system": "Brain", "test": "Drug level in balb/c mouse brain at 15 nmol, ip after 24 hrs by liquid scintillation counting method", "format": "ADME, organism-based", "settings": "in vivo", "method_in_brief": "as §2"}, "Pancreas": {"test_system": "Pancreas", "test": "Drug level in balb/c mouse pancreas at 15 nmol, ip after 24 hrs by liquid scintillation counting method", "format": "ADME, organism-based", "settings": "in vivo", "method_in_brief": "as §2"}, "Lung [21]": {"test_system": "Lung", "test": "Drug level in lung of human U251 cells xenografted NSG mouse at 20 nmol, ip after 24 hrs by liquid scintillation counting method", "format": "ADME, organism-based, U-251", "settings": "in vivo", "method_in_brief": "as §1"}}}
{"smiles": "CC(=O)N[C@H](CCNC(=O)c1cc(NC(=O)c2cc(NC(=O)c3cc(NC(=O)c4nccn4C)cn3C)cn2C)cn1C)C(=O)Nc1cnc(C(=O)Nc2cc(C(=O)Nc3cc(C(=O)Nc4cc(C(=O)NCCCN(C)CCCN[14C](=O)c5cccc([14C](=O)O)c5)n(C)c4)n(C)c3)n(C)c2)n1C", "values": [{"measurement": "Drug uptake", "setting": "Liver [1]", "result": 0.65, "unit": "mg/kg"}, {"measurement": "Drug uptake", "setting": "Lung [2]", "result": 0.12, "unit": "mg/kg"}, {"measurement": "Drug uptake", "setting": "Tumour [3]", "result": 0.23, "unit": "mg/kg"}, {"measurement": "Drug uptake", "setting": "Tumour [4]", "result": 0.25, "unit": "mg/kg"}, {"measurement": "Drug uptake", "setting": "Liver [5]", "result": 1.04, "unit": "mg/kg"}, {"measurement": "Drug uptake", "setting": "Liver [6]", "result": 0.55, "unit": "mg/kg"}, {"measurement": "Drug uptake", "setting": "Tumour [7]", "result": 0.23, "unit": "mg/kg"}, {"measurement": "Drug uptake", "setting": "Liver [8]", "result": 0.57, "unit": "mg/kg"}, {"measurement": "Drug uptake", "setting": "Bone marrow", "result": 0.24, "unit": "mg/kg"}, {"measurement": "Drug uptake", "setting": "Kidney [9]", "result": 0.27, "unit": "mg/kg"}, {"measurement": "Drug uptake", "setting": "Kidney [10]", "result": 0.23, "unit": "mg/kg"}, {"measurement": "Drug uptake", "setting": "Liver [11]", "result": 0.57, "unit": "mg/kg"}, {"measurement": "Drug uptake", "setting": "Kidney [12]", "result": 0.22, "unit": "mg/kg"}, {"measurement": "Drug uptake", "setting": "Tumour [13]", "result": 0.59, "unit": "mg/kg"}, {"measurement": "Drug uptake", "setting": "Tumour [14]", "result": 1.5, "unit": "mg/kg"}, {"measurement": "Drug uptake", "setting": "Tumour [15]", "result": 0.23, "unit": "mg/kg"}, {"measurement": "Drug uptake", "setting": "Liver [16]", "result": 1.04, "unit": "mg/kg"}, {"measurement": "Drug uptake", "setting": "Lung [17]", "result": 0.15, "unit": "mg/kg"}, {"measurement": "Drug uptake", "setting": "Kidney [18]", "result": 0.27, "unit": "mg/kg"}, {"measurement": "Drug uptake", "setting": "Spleen", "result": 0.32, "unit": "mg/kg"}, {"measurement": "Drug uptake", "setting": "Tumour [19]", "result": 0.65, "unit": "mg/kg"}, {"measurement": "Drug uptake", "setting": "Liver [20]", "result": 0.49, "unit": "mg/kg"}, {"measurement": "Drug uptake", "setting": "Brain", "result": "Not Active"}, {"measurement": "Drug uptake", "setting": "Pancreas", "result": 0.15, "unit": "mg/kg"}, {"measurement": "Drug uptake", "setting": "Lung [21]", "result": 0.12, "unit": "mg/kg"}]}
